# From ChEMBL document CHEMBL4765240, “Design, Synthesis, and Immunological Evaluation of a Multicomponent Construct Based on a Glycotripeptoid Core Comprising B and T Cell Epitopes and a Toll-like Receptor 7 Agonist That Elicits Potent Immune Responses” (J Med Chem, 2018)
# Activity calls are given as the source filed them. The rule behind the calls is not given here. Numbered stars: 1 amine (or outer) side, 2 acyl side, 3 side chain; on linkers, the order of the positions; unused ones are H or OH. Square brackets hold non-standard residues; d marks the D form. Peptide text beside a SMILES is read from it. * marks the point of attachment. X4 = O=C(CCN(CCCO[C@H]1O[C@H](CO)[C@@H](O)[C@H](O)[C@@H]1O)[*:1])[*:2]; X3 = COCCOc1nc(N)c2[nH]c(=O)n(Cc3ccc(C(=O)*)cc3)c2n1; X2 = O=C(CCCCCn1cc(CN[*:1])nn1)[*:2]; Ahx = NCCCCCC(=O)O
# Tests used:
# Bone marrow cell [1] = experiment: Adjuvanted-antitumor vaccine activity in C57BL/6 mouse bone marrow derived cells assessed as induction of IL-6 production at 10^-4 to 10^1 ug/ml incubated for 48 hrs by ELISA; type: functional, cell-based; details: dose 0.0001-10 µg/ml
# Method in brief: (§1)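 BMDCs from C57BL/6 bone marrow grown 6 days in 2-ME/10% FCS RPMI with GM-CSF-containing supernatant, about 60−70% CD11c⁺CD11b⁺. 10⁵ cells incubated at 37 °C for 48 h with increasing compound concentrations. IL-12p40 and IL-6 measured in supernatants by ELISA.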
# Bone marrow cell [2] = experiment: Adjuvanted-antitumor vaccine activity in C57BL/6 mouse bone marrow derived cells assessed as induction of IL-12 production at 10^-4 to 10^1 ug/ml incubated for 48 hrs by ELISA; type: functional, cell-based; details: dose 0.0001-10 µg/ml; method in brief: as §1
# Mus musculus [3] = organism: Mus musculus; experiment: Immuno-adjuvant activity in C57BL/6 mouse assessed as antibody response to Tn3G7K by measuring serum IgG levels at 11 .7 nmol, ID at day 0 and day 21 and measured post second dose; type: functional, organism-based; details: time 21.0 day
# Method in brief: (§2)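 Female C57BL/6 mice, 6 weeks old, were immunized intradermally with 11.7 nmol on days 0 and 21, and sera were taken on day 28. IgG was measured by ELISA on plates coated at 1 μg/mL, with the biotinylated Tn peptide captured on streptavidin plates for 1 h at 37 °C. Serum dilution series were detected with anti-mouse IgG-HRP and OPD/H2O2, read at 492 nm. Titer is the log10 of the highest dilution giving twice the absorbance of naive serum at 1/100, reported as mean SD.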
# Mus musculus [4] = organism: Mus musculus; experiment: Immuno-adjuvant activity in C57BL/6 mouse assessed as antibody response to OVA peptide by measuring serum IgG levels at 11 .7 nmol, ID at day 0 and day 21 and measured post second dose; type: functional, organism-based; details: time 21.0 day
# Mus musculus [5] = organism: Mus musculus; experiment: Adjuvanted-antitumor vaccine activity in C57BL/6 mouse assessed as induction of OT2-T cell mediated IFNgamma production in lymph node at 1 ug/ml, ID incubated for 5 days by anti-IFNgamma staining based flow cytometry; type: functional, organism-based; details: dose 1.0 µg/ml, time 5.0 day
# Mus musculus [6] = organism: Mus musculus; experiment: Immuno-adjuvant activity in immunized-C57BL/6 mouse assessed as antibody recognition in sera against Tn3G7K at 11 .7 nmol, ID at day 1 and day 20 and measured post second dose on day 27; type: functional, organism-based
# Method in brief: (§3)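 C57BL/6 mice, n = 3 per group, received 11.7 nmol intradermally on days 1 and 20, and sera were taken on day 27. ELISA plates were coated at 1 μg/mL with the peptoid or the biotinylated Tn3G7K, the latter on streptavidin plates for 1 h at 37 °C. Serially diluted sera were detected with anti-mouse IgG-HRP and OPD, read at 492 nm. Log10 titer is the dilution giving twice the absorbance of 1/100 naive serum.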
# Mus musculus [7] = organism: Mus musculus; experiment: Immuno-adjuvant activity in immunized-C57BL/6 mouse assessed as antibody recognition in sera against 22 at 11 .7 nmol, ID at day 1 and day 20 and measured post second dose on day 27; type: functional, organism-based; method in brief: as §3
# Mus musculus [8] = experiment: Adjuvanted-antitumor vaccine activity in C57BL/6 mouse assessed as fold increase in OT-2 T cells in spleen at 11.7 nmol, ID coadministered with OT2-derived CD4+ T cell after 5 days […]; type: functional; details: for fold change (FC): time 5 day
# Method in brief: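 2 × 10⁵ OT-II CD4⁺ T cells (from OT-II Rag2 TCR-transgenic knockout mice) transferred into C57BL/6 mice (6−10 weeks, n = 3 per group), then intradermal immunization with 11.7 nmol per mouse. Spleen collected after 5 days; OT-II cells counted by flow cytometry with anti-CD4, anti-Vα2 and anti-Vβ5.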
# Mus musculus [9] = organism: Mus musculus; experiment: Adjuvanted-antitumor vaccine activity in C57BL/6 mouse assessed as induction of OT2-T cell mediated IL-5 production in splenocytes at 11.7 nmol, ID followed by stimulation with OVA(323 to 339) peptide incubated for 48 hrs by ELISA; type: functional, organism-based
# Method in brief: (§4)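 OT-II CD4⁺ T cells (2 × 10⁵) transferred into C57BL/6 mice (n = 3 per group), then 11.7 nmol per mouse given intradermally. Splenocytes harvested at day 5, cultured at 5 × 10⁵ per well with or without OVA 323−339 (1 μg/mL) at 37 °C for 48 h. IFN-γ and IL-5 measured in supernatants by ELISA.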
# Mus musculus [10] = organism: Mus musculus; experiment: Adjuvanted-antitumor vaccine activity in C57BL/6 mouse assessed as induction of OT2-T cell mediated IFNgamma production in splenocytes at 11.7 nmol, ID followed by stimulation with OVA(323 to 339) peptide after 48 hrs by ELISA; type: functional, organism-based; method in brief: as §4
# Mus musculus [11] = organism: Mus musculus; experiment: Immuno-adjuvant activity in C57BL/6 mouse assessed as antibody response to (2R,8R,11S,14R,20R)-14-(2-amino-2-oxoethyl)-20-((2S,5R,8S,11R,14S,17R,20S,23R,26S)-5,14-bis((1H-imidazol-5-yl)methyl)-36-(4-(22-(4-((6-amino-2-(2-methoxyethoxy)-8-oxo-7H-purin-9(8H)-yl)methyl)phenyl)-3,7,11,15,22-pentaoxo-6-(3-((2S,3S,4S,5S,6R)-3,4,5-trihydroxy-6-(hydroxymethyl)tetrahydro-2H-pyran-2-yloxy)propyl)-10,14-bis(3-((2S,3S,4S,5S,6S)-3,4,5-trihydroxy-6-(hydroxymethyl)tetrahydro-2H-pyran-2-yloxy)propyl)-2,6,10,14,21-pentaazadocosyl)-1H-1,2,3-triazol-1-yl)-23-(3-amino-3-oxopropyl)-29-sec-butyl-26-(hydroxymethyl)-17-isopropyl-2,8,11,20-tetramethyl-4,7,10,13,16,19,22,25,28,31-decaoxo-3,6,9,12,15,18,21,24,27,30-decaazahexatriacontanamido)-17-sec-butyl-11-(2-carboxyethyl)-2-(3-guanidinopropyl)-8-methyl-4,7,10,13,16,19-hexaoxo-3,6,9,12,15,18-hexaazatricosane-1,23-dioic acid by measuring serum IgG levels at 11 .7 nmol, ID at day 0 and day 21 and measured post second dose; type: functional, organism-based; method in brief: as §2
# Mus musculus [12] = organism: Mus musculus; experiment: Immuno-adjuvant activity in immunized-C57BL/6 mouse assessed as antibody recognition in sera against 21 at 11 .7 nmol, ID at day 1 and day 20 and measured post second dose on day 27; type: functional, organism-based; method in brief: as §3
# Bone marrow cell [13] = experiment: Adjuvanted-antitumor vaccine activity in C57BL/6 mouse bone marrow derived cells assessed as induction of T cell activation at 10^-4 to 10^1 ug/ml incubated for 3 days in presence of mouse OT2-derived CD4+ T cell by ELISA; details: dose 1.0 µg/ml, time 72.0 hrs
# Mus musculus [14] = organism: Mus musculus; experiment: Adjuvanted-antitumor vaccine activity in C57BL/6 mouse assessed as induction of OT2-T cell mediated IFNgamma production in lymph node at 11.7 nmol, ID incubated for 5 days by anti-IFNgamma staining based flow cytometry; type: functional, organism-based; details: time 5.0 day
# Method in brief: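 Lymph node cells taken at day 5, 5 × 10⁵ per well, restimulated 2 h at 37 °C with 50 μg/mL OVA 323−339 plus GolgiPlug. Fixed, permeabilized, stained with anti-CD4, anti-CD3 and anti-IFNγ; flow cytometry.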
# CD4+ve Th = experiment: Cytotoxicity against OT2 mouse CD4-positive T cells xenografted in C57BL/6 mouse assessed as reduction in cell viability in splenocytes by flow cytometry analysis; type: cell-based; details: in vivo
SMILES,Activity (Bone marrow cell [1]),Activity (Bone marrow cell [2]),Activity (Mus musculus [3]),Activity (Mus musculus [4]),Activity (Mus musculus [5]),Activity (Mus musculus [6]),Activity (Mus musculus [7]),fold change (FC) (Mus musculus [8]),Activity (Mus musculus [9]),Activity (Mus musculus [10]),Activity (Mus musculus [11]),Activity (Mus musculus [12]),Activity (Bone marrow cell [13]),Activity (Mus musculus [14]),Activity (Mus musculus [8]; time 5.0 day),Activity (CD4+ve Th)
CC(=O)N[C@H]1[C@@H](OCCCNCCC(=O)N(CCCO[C@H]2O[C@H](CO)[C@H](O)[C@H](O)[C@H]2NC(C)=O)CCC(=O)N(CCCO[C@H]2O[C@H](CO)[C@H](O)[C@H](O)[C@H]2NC(C)=O)CCC(=O)OC(C)(C)C)O[C@H](CO)[C@H](O)[C@@H]1O,inactive,inactive,,,,,,,,,,,,,,
COCCOc1nc(N)c2[nH]c(=O)n(Cc3ccc(C(=O)NCCCCCC(=O)N(CCCO[C@H]4O[C@H](CO)[C@H](O)[C@H](O)[C@H]4NC(C)=O)CCC(=O)N(CCCO[C@H]4O[C@H](CO)[C@H](O)[C@H](O)[C@H]4NC(C)=O)CCC(=O)N(CCCO[C@H]4O[C@H](CO)[C@H](O)[C@H](O)[C@H]4NC(C)=O)CCC(=O)OC(C)(C)C)cc3)c2n1,Active,Active,inactive,inactive,inactive,,,,,,,,,,,
COCCOc1nc(N)c2[nH]c(=O)n(Cc3ccc(C(=O)O)cc3)c2n1,inactive,inactive,,,,,,,,,,,,,,
CC[C@H](C)[C@H](NC(=O)CCCCCn1cc(CNC(=O)CCN(CCCO[C@H]2O[C@H](CO)[C@H](O)[C@H](O)[C@H]2NC(C)=O)C(=O)CCN(CCCO[C@H]2O[C@H](CO)[C@H](O)[C@H](O)[C@H]2NC(C)=O)C(=O)CCN(CCCO[C@H]2O[C@H](CO)[C@H](O)[C@H](O)[C@H]2NC(C)=O)C(=O)CCCCCNC(=O)c2ccc(Cn3c(=O)[nH]c4c(N)nc(OCCOC)nc43)cc2)nn1)C(=O)N[C@@H](CO)C(=O)N[C@@H](CCC(N)=O)C(=O)N[C@@H](C)C(=O)N[C@H](C(=O)N[C@@H](Cc1cnc[nH]1)C(=O)N[C@@H](C)C(=O)N[C@@H](C)C(=O)N[C@@H](Cc1cnc[nH]1)C(=O)N[C@@H](C)C(=O)N[C@@H](CCC(=O)O)C(=O)N[C@H](C(=O)N[C@@H](CC(N)=O)C(=O)N[C@@H](CCC(=O)O)C(=O)N[C@@H](C)C(=O)NCC(=O)N[C@@H](CCCNC(=N)N)C(=O)O)[C@@H](C)CC)C(C)C (HELM PEPTIDE1{[COCCOc1nc(N)c2[nH]c(=O)n(Cc3ccc(C(=O)NCCCCCC(=O)N(CCCO[C@H]4O[C@H](CO)[C@H](O)[C@H](O)[C@H]4NC(C)=O)CCC(=O)N(CCCO[C@H]4O[C@H](CO)[C@H](O)[C@H](O)[C@H]4NC(C)=O)CCC(=O)N(CCCO[C@H]4O[C@H](CO)[C@H](O)[C@H](O)[C@H]4NC(C)=O)CCC(=O)[*:2])cc3)c2n1].[O=C(CCCCCn1cc(CN[*:1])nn1)[*:2]].I.S.Q.A.V.H.A.A.H.A.E.I.N.E.A.G.R}$$$$V2.0),Active,Active,inactive,inactive,,inactive,Active,30,inactive,Active,Active,Active,Active,Active,,
CC[C@H](C)[C@H](NC(=O)CCCCCn1cc(CNC(=O)CCN(CCCO[C@H]2O[C@H](CO)[C@@H](O)[C@H](O)[C@@H]2O)C(=O)CCN(CCCO[C@H]2O[C@H](CO)[C@@H](O)[C@H](O)[C@@H]2O)C(=O)CCN(CCCO[C@H]2O[C@H](CO)[C@@H](O)[C@H](O)[C@@H]2O)C(=O)CCCCCNC(=O)c2ccc(Cn3c(=O)[nH]c4c(N)nc(OCCOC)nc43)cc2)nn1)C(=O)N[C@@H](CO)C(=O)N[C@@H](CCC(N)=O)C(=O)N[C@@H](C)C(=O)N[C@H](C(=O)N[C@@H](Cc1cnc[nH]1)C(=O)N[C@@H](C)C(=O)N[C@@H](C)C(=O)N[C@@H](Cc1cnc[nH]1)C(=O)N[C@@H](C)C(=O)N[C@@H](CCC(=O)O)C(=O)N[C@H](C(=O)N[C@@H](CC(N)=O)C(=O)N[C@@H](CCC(=O)O)C(=O)N[C@@H](C)C(=O)NCC(=O)N[C@@H](CCCNC(=N)N)C(=O)O)[C@@H](C)CC)C(C)C ({X3-Ahx}-[X4][X4][X4][X2]ISQAVHAAHAEINEAGR-OH),Active,Active,,,,inactive,Active,30,inactive,Active,,Active,Active,Active,,
CC[C@H](C)[C@H](N)C(=O)N[C@@H](CO)C(=O)N[C@@H](CCC(N)=O)C(=O)N[C@@H](C)C(=O)N[C@H](C(=O)N[C@@H](Cc1cnc[nH]1)C(=O)N[C@@H](C)C(=O)N[C@@H](C)C(=O)N[C@@H](Cc1cnc[nH]1)C(=O)N[C@@H](C)C(=O)N[C@@H](CCC(=O)O)C(=O)N[C@H](C(=O)N[C@@H](CC(N)=O)C(=O)N[C@@H](CCC(=O)O)C(=O)N[C@@H](C)C(=O)NCC(=O)N[C@@H](CCCNC(=N)N)C(=O)O)[C@@H](C)CC)C(C)C [ovalbumin peptide] (H-ISQAVHAAHAEINEAGR-OH),,,,,inactive,,,,,,,,,,inactive,Non-Toxic
